# Results reported in PubChem BioAssay.
# The source made the active and inactive calls.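 Rule for the calls, unless noted: active = fluorescence slope higher than the sample average by over 3 SD (cut at about -0.22 in these data, passing the limit was not always enough); inactive = the rest.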
# Assays:
# [1] = inhibitors of TNFa-induced NFkB p65 translocation, primary screen, imaging, HUVEC, MLSMR starter and 10KST1 sets (AID 438;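 active = inhibition above 20% together with a positive visual image hit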;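 note: compound added about 3h40 before a 20 min TNFalpha stimulation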;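 for inhibition: signal is the nuclear over cytoplasmic p65 intensity ratio per well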); details: HUVEC TNFa-induced p65 nuclear translocation; cell count: measured here: nuclei count (cytotoxicity indicator), at 2.08 µM; inhibition: at 2 µM, stronger effect = higher value, 0% TNFa-plus-vehicle, 100% no-TNFa wells
# [2] = inhibitors of mutant huntingtin aggregation, primary screen, imaging, exon1htt(103Q)mCFP cells, high-content imaging (AID 483;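 active = visual image review flags a hit and inhibition of aggregation exceeds 20%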;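 note: compound exposure lasted 3 days before fixation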;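 for nuclei count: percent of the per-plate median nuclei count of sample wells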); details: exon1htt(103Q)mCFP cell line, aggregate imaging, at 2 µM; inhibition of aggregation: stronger effect = higher value; nuclei count: measured here: cell count, toxicity
# [3] = inhibitors of E-selectin induction by TNFa, primary screen, imaging, HUVEC, immunofluorescence, MLSMR starter and 10KST1 sets (AID 487;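 active = visually confirmed hit in the image check and inhibition above 20%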;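 for inhibition: signal is fraction of cell area covered by stained E-selectin grains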;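 for nuclei count: 100% = median nuclei count of all wells on the same plate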); details: HUVEC TNFalpha-induced E-selectin immunofluorescence imaging, at 2 µM; inhibition: stronger effect = higher value; nuclei count: measured here: cell number, toxicity
# [4] = biological target: Voltage-gated potassium channel subunit beta-2 (Rattus norvegicus) (UniProt P62483); test: KvBeta enzyme negative modulators, primary screen, biochemical, NADPH fluorescence (AID 622); details: recombinant KvBeta, 4-cyanobenzaldehyde reduction, at 10 µM, stronger effect = higher value;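 note: slope of raw intensity against log time taken from 70 to 1610 s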
# [5] = biological target: Voltage-gated potassium channel subunit beta-2 (Rattus norvegicus) (UniProt P62483); test: KvBeta positive modulators, primary screen, biochemical, NADPH fluorescence (AID 623;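 active = NADPH fluorescence slope more negative than the mean of all samples by about 3 SD, 99.7% confidence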;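 note: fluorescence intensity change per second fitted from 20 to 320 s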); details: Recombinant KvBeta, NADPH fluorescence decrease slope, 10 min; at 10 µM; stronger effect = lower value
# [6] = biological target: Muscarinic acetylcholine receptor M4 (Homo sapiens) (UniProt P08173); test: compounds altering M4/GIRK thallium flux, either direction, primary screen, M4 allosteric agonist project, cell-based, HEK293 M4/GIRK, BTC-AM (AID 625;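 active = fluorescence slope after compound addition differing from the mean of all tested samples at 99.7% confidence, mostly higher but some lower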;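 note: thallium influx through GIRK channels coupled to M4 in HEK293 cells with BTC-AM dye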); details: at 10 µM, actives lie on both sides
# Outline: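 assay system = HEK293 cells with M4 receptor and GIRK channels | medium = pH 7.3 thallium assay buffer | doses = 10 µM final, single point | timing = cells overnight at 37 °C, BTC-AM loading 1 h, reads 2 min total | signal = BTC-AM fluorescence, 1 Hz kinetic reads | read-out = post-addition slope, 15–24 s, of baseline-normalized fluorescence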
# [7] = inhibitors of Sendai virus-induced IRF3 signaling, primary screen, TLR/RLR signaling modifier project, cell-based, Sendai virus stimulus, luciferase, 10K MLSCN set (AID 602276;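 active = inhibition at or above 50% at 10 µM; inactive = inhibition below 50%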;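 note: firefly luciferase from ISG56 promoter only with Renilla not read in this screen; 0% = Sendai virus plus DMSO and 100% = medium plus DMSO without virus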); details: HEK293 RL24 IRF3 luciferase reporter, at 10 µM, stronger effect = higher value
# [8] = inhibitors of poly I:C-induced TLR3 signaling, primary screen, cell-based, poly I:C stimulus, luciferase, 10K MLSCN set (AID 602277;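 active = inhibition of the reporter signal at or above 50%; inactive = inhibition below 50%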); details: HEK293-TLR3 RL24 IRF3 luciferase reporter, at 10 µM, stronger effect = higher value
# Chain of Voltage-gated potassium channel subunit beta-2 (Rattus norvegicus) (P62483 whole entry, looked up): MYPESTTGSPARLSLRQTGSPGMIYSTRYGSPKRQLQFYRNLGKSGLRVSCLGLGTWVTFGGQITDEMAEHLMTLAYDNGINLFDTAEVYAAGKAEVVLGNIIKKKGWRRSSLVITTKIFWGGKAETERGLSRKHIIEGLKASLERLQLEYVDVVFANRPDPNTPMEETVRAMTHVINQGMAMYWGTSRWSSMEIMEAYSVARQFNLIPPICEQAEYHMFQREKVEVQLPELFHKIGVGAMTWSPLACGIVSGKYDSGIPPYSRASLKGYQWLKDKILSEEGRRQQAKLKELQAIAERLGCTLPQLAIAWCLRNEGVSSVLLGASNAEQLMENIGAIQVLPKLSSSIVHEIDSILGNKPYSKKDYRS
# Chain of Muscarinic acetylcholine receptor M4 (Homo sapiens) (P08173 whole entry, looked up): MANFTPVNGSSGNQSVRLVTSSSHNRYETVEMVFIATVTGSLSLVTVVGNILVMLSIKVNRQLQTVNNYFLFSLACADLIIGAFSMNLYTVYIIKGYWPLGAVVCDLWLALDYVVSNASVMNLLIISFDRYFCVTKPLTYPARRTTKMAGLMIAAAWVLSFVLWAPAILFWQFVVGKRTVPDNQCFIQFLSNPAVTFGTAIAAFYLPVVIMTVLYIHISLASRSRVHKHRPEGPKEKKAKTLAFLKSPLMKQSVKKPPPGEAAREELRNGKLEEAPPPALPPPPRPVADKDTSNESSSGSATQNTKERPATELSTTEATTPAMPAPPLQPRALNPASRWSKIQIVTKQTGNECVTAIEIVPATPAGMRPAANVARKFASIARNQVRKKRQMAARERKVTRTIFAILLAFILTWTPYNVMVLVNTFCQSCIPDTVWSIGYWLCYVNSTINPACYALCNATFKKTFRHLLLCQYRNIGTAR
SMILES,cell count [1],inhibition [1],inhibition of aggregation [2],nuclei count [2] [%],inhibition [3],nuclei count [3] [%],fluorescence slope [4],NADPH fluorescence slope [5],fluorescence slope [6],inhibition [7],inhibition [8]
O=C(C1CCN(S(=O)(=O)c2ccc(-n3cnnn3)cc2)CC1)N1CCN(c2ccccc2)CC1,464,4.2% (inactive),3.7% (inactive),76.8,-101% (inactive),120,-0.569 (inactive),-4.3e-05 (inactive),0.00595 (inactive),18.7% (inactive),18.2% (inactive)
CC(Oc1ccc(Cl)cc1Cl)c1nc(-c2ccc(NC(=O)c3cccnc3)cc2)no1 (centres undefined),413,6.5% (inactive),-6.9% (inactive),89.5,-60.6% (inactive),112,-0.641 (inactive),4.9e-05 (inactive),0.00494 (inactive),1.84% (inactive),-74.3% (inactive)
Cn1c(=O)c2ncn(CC(=O)NCCOc3ccccc3)c2n(C)c1=O,503,-4.4% (inactive),-3.1% (inactive),98,43% (inactive),91.5,-0.52 (inactive),2.9e-06 (inactive),0.00467 (inactive),18% (inactive),14.3% (inactive)
CCOc1ccc(-c2nnc(N(CC)C(=O)C3CCC3)s2)cc1,440,9.7% (inactive),3.2% (inactive),103,-32% (inactive),111,-0.461 (inactive),2e-05 (inactive),0.00526 (inactive),-19.2% (inactive),-80.4% (inactive)
CCOC(=O)c1ccc(NC(=O)CCc2nc(-c3ccc(C)cc3)no2)cc1,368,0.7% (inactive),21.5% (inactive),103,-32.9% (inactive),116,-0.556 (inactive),-2.2e-05 (inactive),0.0041 (inactive),11.4% (inactive),-5.93% (inactive)
Cc1ccccc1-c1noc(N)c1C#N,515,5.3% (inactive),-0.5% (inactive),95.2,4.6% (inactive),103,-0.317 (inactive),-2.3e-05 (inactive),0.00617 (inactive),12.5% (inactive),-2.11% (inactive)
O=C(NC1CCCCC1)C(c1ccco1)N(Cc1cccnc1)C(=O)C1COc2ccccc2O1 (centres undefined),509,-13.1% (inactive),-14.5% (inactive),111,-4.6% (inactive),198,-0.607 (inactive),-1e-05 (inactive),0.00322 (inactive),22.1% (inactive),35.6% (inactive)
CS(=O)(=O)Nc1ccc(C(=O)NCc2ccc3c(c2)OCO3)cc1,409,-5.7% (inactive),16.6% (inactive),66.5,-42.6% (inactive),108,-0.472 (inactive),-1.7e-05 (inactive),0.00561 (inactive),9.26% (inactive),4.21% (inactive)
COc1ccccc1-c1c(C)nn2c(C)c(C(C)=O)cnc12,768,-0.8% (inactive),13.5% (inactive),97,96.7% (active),81.4,-0.611 (inactive),-3.6e-05 (inactive),0.00778 (inactive),17.1% (inactive),14.2% (inactive)
COCCn1c(SCC(=O)c2ccccc2)nc2c(c1=O)SC(C)C2 (centres undefined),232,7.3% (inactive),-6.9% (inactive),101,-17.9% (inactive),99.1,-0.45 (inactive),-0.000101 (inactive),0.00738 (inactive),1.47% (inactive),7.51% (inactive)
O=C(Cn1cccc1)N1CCN(C(c2ccccc2)c2ccccc2)CC1,337,-8.9% (inactive),-11.9% (inactive),110,-52.8% (inactive),107,-0.213 (inactive),-1.1e-05 (inactive),0.00614 (inactive),13.3% (inactive),22% (inactive)
COc1cccc(Oc2ccc(N)cn2)c1,392,-4.4% (inactive),-4.1% (inactive),100,-126% (inactive),114,-0.537 (inactive),-0.000148 (inactive),0.0033 (inactive),-7.7% (inactive),1.94% (inactive)
CCN1CCCC1CNCc1ccc(Cl)cc1Cl (centres undefined),474,13.6% (inactive),1.2% (inactive),87.1,-106% (inactive),152,-0.316 (inactive),-1.4e-06 (inactive),0.0068 (inactive),-5.98% (inactive),5.14% (inactive)
CC(C(=O)NCCCN1CCOCC1)n1cccc1C(=O)c1ccccc1 (centres undefined),572,2.7% (inactive),-8.2% (inactive),104,-1.5% (inactive),94.2,-0.549 (inactive),-3.4e-05 (inactive),0.00579 (inactive),17.2% (inactive),17% (inactive)
